Results from ChEMBL document CHEMBL4433221, “Novel Sustainable-by-Design HDAC Inhibitors for the Treatment of Alzheimer's Disease” (ACS Med Chem Lett, 2019).
pIC50: −log10 of the molar value. Activity calls are given as the source filed them. The rule behind the calls is not given here.

How the values were obtained:
[1] = biological target: Histone deacetylase 4 (Homo sapiens) (UniProt P56524); assay: Inhibition of human recombinant HDAC4 using fluorogenic trifluoroacetyl lysine as substrate at 10 uM by fluorescence method
Chain of Histone deacetylase 4 (Homo sapiens) (P56524 whole entry, canonical isoform): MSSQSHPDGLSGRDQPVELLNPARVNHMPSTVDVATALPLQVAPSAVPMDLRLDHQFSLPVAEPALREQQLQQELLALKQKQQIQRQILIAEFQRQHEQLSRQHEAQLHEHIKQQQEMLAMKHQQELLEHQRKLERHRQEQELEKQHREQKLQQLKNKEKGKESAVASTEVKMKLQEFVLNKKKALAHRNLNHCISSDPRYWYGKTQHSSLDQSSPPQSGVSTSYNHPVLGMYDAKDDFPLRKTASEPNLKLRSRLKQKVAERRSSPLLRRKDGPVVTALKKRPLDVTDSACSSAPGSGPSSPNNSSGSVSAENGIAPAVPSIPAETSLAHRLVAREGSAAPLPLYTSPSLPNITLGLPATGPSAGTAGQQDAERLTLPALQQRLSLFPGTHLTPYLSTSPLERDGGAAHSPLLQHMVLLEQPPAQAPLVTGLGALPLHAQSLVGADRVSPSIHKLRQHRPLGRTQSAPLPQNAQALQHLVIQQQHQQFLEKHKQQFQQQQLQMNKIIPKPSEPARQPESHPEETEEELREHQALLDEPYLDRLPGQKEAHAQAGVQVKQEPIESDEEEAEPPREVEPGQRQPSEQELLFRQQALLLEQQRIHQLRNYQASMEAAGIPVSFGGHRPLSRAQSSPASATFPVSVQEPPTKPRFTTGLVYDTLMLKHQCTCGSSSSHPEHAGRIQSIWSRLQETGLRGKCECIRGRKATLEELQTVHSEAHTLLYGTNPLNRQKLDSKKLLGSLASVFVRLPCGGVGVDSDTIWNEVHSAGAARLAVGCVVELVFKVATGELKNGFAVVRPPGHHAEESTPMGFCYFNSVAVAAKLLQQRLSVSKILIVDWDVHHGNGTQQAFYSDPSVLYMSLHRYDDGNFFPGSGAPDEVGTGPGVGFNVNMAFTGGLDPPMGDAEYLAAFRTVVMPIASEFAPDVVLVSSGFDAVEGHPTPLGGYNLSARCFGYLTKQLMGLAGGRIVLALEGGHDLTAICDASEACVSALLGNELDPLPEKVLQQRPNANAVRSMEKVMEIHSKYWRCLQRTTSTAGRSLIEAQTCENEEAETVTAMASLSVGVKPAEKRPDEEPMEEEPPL
Method in brief: (§1)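 Selectivity profile across HDAC isoforms 1–11 at a single concentration of 10 μM, run in duplicate.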

Histone deacetylase 1 [2] = biological target: T1, Histone deacetylase 1 (Homo sapiens, UniProt Q13547); assay: Inhibition of human recombinant HDAC1 using ZMAL (Z-(Ac)Lys-AMC fluorogenic substrate incubated for 90 mins by fluorescence method
T1 sequence (Q13547 whole entry, the tested form may be a part): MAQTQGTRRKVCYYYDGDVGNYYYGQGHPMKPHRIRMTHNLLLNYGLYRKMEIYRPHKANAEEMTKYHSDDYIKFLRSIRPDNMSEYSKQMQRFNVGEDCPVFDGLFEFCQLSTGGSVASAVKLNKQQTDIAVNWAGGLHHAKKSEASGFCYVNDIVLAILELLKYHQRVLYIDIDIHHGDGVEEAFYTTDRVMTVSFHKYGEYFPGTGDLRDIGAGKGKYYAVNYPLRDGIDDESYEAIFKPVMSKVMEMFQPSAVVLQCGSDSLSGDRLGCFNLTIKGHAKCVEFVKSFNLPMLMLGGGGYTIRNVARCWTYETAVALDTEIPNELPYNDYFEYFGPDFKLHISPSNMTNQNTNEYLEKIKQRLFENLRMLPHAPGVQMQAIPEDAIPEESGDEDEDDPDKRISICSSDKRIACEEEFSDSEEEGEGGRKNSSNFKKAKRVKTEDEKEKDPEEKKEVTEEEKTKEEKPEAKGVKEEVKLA

Histone deacetylase 1 [3] = biological target: T1, Histone deacetylase 1; assay: Inhibition of human recombinant HDAC1 using fluorogenic peptide p53 residues 379-382 (RHKK(Ac)AMC) as residues at 10 uM by fluorescence method; method in brief: as §1
[4] = Permeability of the compound at pH 7.4 PBS buffer at 100 uM measured upto 6 hrs by PAMPA-BBB assay
Rattus norvegicus = species: Rattus norvegicus; assay: Neuroprotective activity against low serum/K+ deprivation-induced toxicity in rat CGN cells assessed as increase in cell viability at 5 to 25 uM pre-treated for 6 hrs followed by 24 hrs co-treatment with serum/K+ starvation and measured after 24 hrs by MTT assay; assay type: functional, cell-based
Method in brief: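 Primary rat cerebellar granule neurons were pretreated for 6 h, then cotreated for 24 h under low-serum and K+ deprivation to induce death. Viability was compared with control and deprivation-only conditions, with tacrine as reference compound.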

[5] = biological target: T2, Histone deacetylase 8 (Homo sapiens) (UniProt Q9BY41); assay: Inhibition of human recombinant HDAC8 using fluorogenic peptide p53 residues 379-382 (RHK(Ac)K(Ac)AMC) as residues at 10 uM by fluorescence method; method in brief: as §1
T2 sequence (whole entry): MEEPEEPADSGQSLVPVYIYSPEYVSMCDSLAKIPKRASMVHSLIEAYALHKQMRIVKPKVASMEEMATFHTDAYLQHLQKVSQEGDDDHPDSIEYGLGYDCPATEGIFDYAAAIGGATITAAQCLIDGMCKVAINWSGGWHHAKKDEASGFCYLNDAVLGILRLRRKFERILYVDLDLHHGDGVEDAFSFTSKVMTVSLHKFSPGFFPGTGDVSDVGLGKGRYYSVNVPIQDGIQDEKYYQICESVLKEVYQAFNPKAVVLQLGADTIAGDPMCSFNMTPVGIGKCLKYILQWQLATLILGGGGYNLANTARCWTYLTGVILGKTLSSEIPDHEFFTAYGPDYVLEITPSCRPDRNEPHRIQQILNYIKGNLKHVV

[6] = biological target: T3, Histone deacetylase 11 (Homo sapiens) (UniProt Q96DB2); assay: Inhibition of human recombinant HDAC11 using fluorogenic trifluoroacetyl lysine as substrate at 10 uM by fluorescence method; method in brief: as §1
T3 sequence (whole entry): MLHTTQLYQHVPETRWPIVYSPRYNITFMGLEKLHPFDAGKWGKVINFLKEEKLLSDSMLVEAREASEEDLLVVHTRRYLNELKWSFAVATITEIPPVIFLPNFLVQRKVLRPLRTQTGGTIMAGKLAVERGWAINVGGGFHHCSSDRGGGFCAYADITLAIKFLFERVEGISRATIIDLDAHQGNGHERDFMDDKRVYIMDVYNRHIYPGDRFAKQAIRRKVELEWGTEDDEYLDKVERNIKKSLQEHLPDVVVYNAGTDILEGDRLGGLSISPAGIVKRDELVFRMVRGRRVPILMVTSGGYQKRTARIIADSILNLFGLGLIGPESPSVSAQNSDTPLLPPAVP

[7] = biological target: T4, Histone deacetylase 7 (Homo sapiens) (UniProt Q8WUI4); assay: Inhibition of human recombinant HDAC7 using fluorogenic trifluoroacetyl lysine as substrate at 10 uM by fluorescence method; method in brief: as §1
T4 sequence (whole entry): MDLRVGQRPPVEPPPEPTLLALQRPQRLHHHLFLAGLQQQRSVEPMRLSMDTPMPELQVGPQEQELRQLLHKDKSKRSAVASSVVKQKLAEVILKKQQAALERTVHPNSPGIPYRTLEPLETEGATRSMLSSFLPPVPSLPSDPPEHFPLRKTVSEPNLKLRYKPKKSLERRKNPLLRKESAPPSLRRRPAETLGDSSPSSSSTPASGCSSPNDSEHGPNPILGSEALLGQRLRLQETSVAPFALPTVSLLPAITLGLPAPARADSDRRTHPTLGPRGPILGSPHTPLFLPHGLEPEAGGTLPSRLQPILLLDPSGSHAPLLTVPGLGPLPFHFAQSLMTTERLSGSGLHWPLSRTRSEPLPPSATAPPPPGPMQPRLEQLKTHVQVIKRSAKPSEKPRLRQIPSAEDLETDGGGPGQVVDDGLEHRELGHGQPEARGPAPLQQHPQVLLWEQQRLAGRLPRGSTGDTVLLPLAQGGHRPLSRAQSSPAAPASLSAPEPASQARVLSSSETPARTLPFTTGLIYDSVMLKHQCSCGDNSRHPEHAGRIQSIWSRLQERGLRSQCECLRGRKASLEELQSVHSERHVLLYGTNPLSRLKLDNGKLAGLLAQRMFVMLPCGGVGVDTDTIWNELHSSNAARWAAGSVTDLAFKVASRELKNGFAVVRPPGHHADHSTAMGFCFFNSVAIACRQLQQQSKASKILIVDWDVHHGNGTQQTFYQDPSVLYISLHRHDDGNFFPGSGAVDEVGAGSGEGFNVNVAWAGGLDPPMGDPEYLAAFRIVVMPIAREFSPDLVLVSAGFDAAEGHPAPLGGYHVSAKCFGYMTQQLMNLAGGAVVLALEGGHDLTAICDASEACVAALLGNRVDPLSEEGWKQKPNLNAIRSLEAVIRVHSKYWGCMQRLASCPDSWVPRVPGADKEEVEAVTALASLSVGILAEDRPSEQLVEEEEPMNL

[8] = biological target: Histone deacetylase (Mus musculus) (UniProt Q8VH37+Q9Z2V6+Q9Z2V5+O09106+Q8C2B3+P70288+O88895+Q91WA3+Q99N13+Q6NZM9+Q6P3E7); conditions: at 5 to 25 µM
[9] = biological target: Histone deacetylase 2 (Homo sapiens) (UniProt Q92769); assay: Inhibition of human recombinant HDAC2 using fluorogenic peptide p53 residues 379-382 (RHKK(Ac)AMC) as residues at 10 uM mins by fluorescence method; method in brief: as §1
Chain of Histone deacetylase 2 (Homo sapiens) (Q92769 whole entry, the tested form may be a part): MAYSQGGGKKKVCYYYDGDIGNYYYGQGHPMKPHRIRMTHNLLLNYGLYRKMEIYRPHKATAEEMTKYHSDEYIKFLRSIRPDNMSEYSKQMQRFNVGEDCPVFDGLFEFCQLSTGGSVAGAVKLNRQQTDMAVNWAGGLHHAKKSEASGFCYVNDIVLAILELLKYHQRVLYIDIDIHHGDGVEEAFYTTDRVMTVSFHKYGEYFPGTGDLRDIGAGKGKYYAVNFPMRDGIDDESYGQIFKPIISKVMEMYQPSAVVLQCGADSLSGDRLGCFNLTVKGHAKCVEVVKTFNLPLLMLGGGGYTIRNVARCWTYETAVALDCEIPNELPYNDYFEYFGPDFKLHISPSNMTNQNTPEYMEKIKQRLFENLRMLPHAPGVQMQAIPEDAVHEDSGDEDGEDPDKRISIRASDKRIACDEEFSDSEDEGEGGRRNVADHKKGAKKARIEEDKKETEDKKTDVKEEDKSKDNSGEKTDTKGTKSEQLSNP

[10] = biological target: Histone deacetylase 9 (Homo sapiens) (UniProt Q9UKV0); assay: Inhibition of human recombinant HDAC9 using fluorogenic trifluoroacetyl lysine as substrate at 10 uM by fluorescence method; method in brief: as §1
Chain of Histone deacetylase 9 (Homo sapiens) (Q9UKV0 whole entry): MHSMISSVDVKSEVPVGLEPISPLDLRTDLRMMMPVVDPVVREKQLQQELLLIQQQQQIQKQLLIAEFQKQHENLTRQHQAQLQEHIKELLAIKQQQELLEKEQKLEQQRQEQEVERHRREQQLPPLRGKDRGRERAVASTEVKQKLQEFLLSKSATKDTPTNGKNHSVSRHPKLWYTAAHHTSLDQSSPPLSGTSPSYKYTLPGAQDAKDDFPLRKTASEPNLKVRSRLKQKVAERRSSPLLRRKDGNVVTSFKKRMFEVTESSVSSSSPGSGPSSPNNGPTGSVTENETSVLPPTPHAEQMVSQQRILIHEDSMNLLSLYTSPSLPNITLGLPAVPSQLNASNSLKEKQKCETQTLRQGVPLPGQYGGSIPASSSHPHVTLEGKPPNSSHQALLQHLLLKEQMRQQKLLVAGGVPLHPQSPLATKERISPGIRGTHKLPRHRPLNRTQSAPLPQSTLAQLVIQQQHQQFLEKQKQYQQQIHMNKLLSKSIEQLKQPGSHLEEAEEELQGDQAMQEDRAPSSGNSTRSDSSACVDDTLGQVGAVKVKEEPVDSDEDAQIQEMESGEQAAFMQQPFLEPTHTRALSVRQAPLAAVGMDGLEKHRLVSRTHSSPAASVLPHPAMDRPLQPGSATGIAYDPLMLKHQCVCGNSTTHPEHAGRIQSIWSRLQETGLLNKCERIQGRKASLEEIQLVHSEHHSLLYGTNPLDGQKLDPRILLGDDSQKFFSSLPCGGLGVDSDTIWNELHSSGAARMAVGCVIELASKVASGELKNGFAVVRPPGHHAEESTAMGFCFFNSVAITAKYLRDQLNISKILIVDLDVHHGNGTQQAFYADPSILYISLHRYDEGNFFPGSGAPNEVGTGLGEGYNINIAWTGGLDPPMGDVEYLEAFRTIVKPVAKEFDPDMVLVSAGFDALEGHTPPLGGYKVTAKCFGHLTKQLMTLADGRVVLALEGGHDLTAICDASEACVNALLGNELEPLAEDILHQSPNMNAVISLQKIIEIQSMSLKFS

Row | Compound | inhibition [1] | pIC50 (Histone deacetylase 1 [2]) | inhibition (Histone deacetylase 1 [3]) | Papp at 6 h, 100 µM [4] [×10⁻⁶ cm/s] | Activity (Rattus norvegicus) | inhibition [5] | inhibition [6] | inhibition [7] | inhibition [8] | inhibition [9] | inhibition [10]
1 | COC(=O)c1c(CCCCCCCC(=O)NO)cccc1OC | inactive | 6.11 | Active | 10.2 | inactive | inactive | inactive | inactive | Active | inactive | inactive
2 | COc1cccc(CCCCCCCC(=O)NO)c1 | inactive | 6.50 | Active | 13.4 | inactive | inactive | inactive | inactive | Active | inactive | inactive
